Data published in ChEMBL document CHEMBL5108071, “Potent and Specific Activators for Mitochondrial Sirtuins Sirt3 and Sirt5” (J Med Chem, 2022).
Active and inactive are the calls of the source. The calls are words filed in the database; no cut-off is given here.

Legend:
[1] = target: T1, NAD-dependent protein deacetylase sirtuin-3, mitochondrial (Homo sapiens) (UniProt Q9NTG7); assay: Activation of N-terminal his-tagged human SIRT3 (114 to 380 residues) expressed in Escherichia coli assessed as fold activation at 100 uM using ACS2-acK642 as substrate in presence of NAD+; conditions: filed as activator
T1 sequence (whole entry): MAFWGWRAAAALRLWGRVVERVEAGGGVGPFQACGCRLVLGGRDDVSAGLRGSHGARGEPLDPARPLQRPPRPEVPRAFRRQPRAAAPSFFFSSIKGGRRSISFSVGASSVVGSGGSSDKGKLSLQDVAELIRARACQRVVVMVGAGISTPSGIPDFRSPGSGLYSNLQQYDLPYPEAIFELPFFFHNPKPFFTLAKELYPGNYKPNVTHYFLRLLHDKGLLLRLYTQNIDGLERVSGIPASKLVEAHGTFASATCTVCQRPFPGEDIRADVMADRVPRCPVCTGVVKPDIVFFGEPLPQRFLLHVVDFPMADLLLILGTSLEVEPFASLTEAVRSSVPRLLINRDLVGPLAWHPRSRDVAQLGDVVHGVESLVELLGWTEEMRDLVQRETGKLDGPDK
Summary of the method: (§1)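 Coupled continuous enzymatic assay (nicotinamidase/GDH-linked): 1.5 µM purified Sirt3 with 50 µM ACS2-acK642 peptide and 100 µM NAD+, compound at 10 µM, 100 µM or titrated, 5% DMSO final; fold deacetylation versus no-compound control.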

[2] = target: T1, NAD-dependent protein deacetylase sirtuin-3, mitochondrial (Homo sapiens); assay: Activation of N-terminal his-tagged human SIRT3 (114 to 380 residues) expressed in Escherichia coli at 100 uM using ACS2-acK642 as substrate in presence of NAD+ by Mass spectrometry assay relative to control; conditions: filed as activator
Summary of the method: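 Mass-spectrometric deacetylation assay using coupled-assay components (1.5 µM Sirt3, 50 µM peptide, 100 µM NAD+, compound 100 µM) in 50 mM Na-phosphate pH 7.8 plus 0.05 µg/µL PNCA to remove nicotinamide; product and substrate peptides quantified.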

[3] = target: T1, NAD-dependent protein deacetylase sirtuin-3, mitochondrial (Homo sapiens); assay: Activation of SIRT3 in human MDA-MB-231 cells assessed as increase in FdL deacetylation activity at 50 to 100 uM incubated for 3 hrs; format: cell-based; conditions: filed as activator, dose 50-100 µM
Summary of the method: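 MDA-MB-231 cells (RPMI 1640, 10% FBS, 37 °C, 5% CO2) treated 3 h at 50 or 100 µM; 40 µg mitochondrial extract incubated with Fluor de Lys substrate 40 min 37 °C, then developer 10 min; fluorescence ex 360/em 460 nm, buffer background subtracted.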

[4] = target: T1, NAD-dependent protein deacetylase sirtuin-3, mitochondrial (Homo sapiens); assay: Activation of SIRT3 in human MDA-MB-231 cells assessed as increase in GDH activity at 50 uM incubated for 8 hrs […]; format: cell-based; conditions: filed as activator
Summary of the method: (§2)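 MDA-MB-231 cells given 50 µM compound for 4 h, or 4 h then re-dosed for a further 4 h; 10^6 cells lysed, supernatant mixed with glutamate/developer mix, 3 min at 37 °C, absorbance 450 nm, buffer blank subtracted; means ± SD, Student's t-test.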

[5] = target: T1, NAD-dependent protein deacetylase sirtuin-3, mitochondrial (Homo sapiens); assay: Activation of STAT3 protein level in human MDA-MB-231 cells assessed as STAT3 protein expression incubated for 24 hrs by Western blotting; format: cell-based; conditions: filed as activator
[6] = target: T1, NAD-dependent protein deacetylase sirtuin-3, mitochondrial (Homo sapiens); assay: Activation of SIRT3 in human MDA-MB-231 cells assessed as decrease in MnSOD-Lys68 acetylation level at 50 uM incubated for 16 hrs by Western blot analysis assay; format: cell-based; conditions: filed as activator
Summary of the method: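 MDA-MB-231 cells (wild-type and Sirt3-knockdown) treated with 50 µM; 50 µg whole-cell lysate protein run on SDS-PAGE, blotted to PVDF, probed with anti-MnSOD-acK68 and anti-MnSOD, ECL detection; each blot done in triplicate.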

[7] = target: T2, NAD-dependent protein deacetylase sirtuin-1 (Homo sapiens) (UniProt Q96EB6); assay: Activation of N-terminal his-tagged human SIRT1 expressed in Escherichia coli assessed as fold activation at 10 to 100 uM using p53-acK381 as substrate in presence of NAD+; conditions: filed as activator, dose 10-100 µM
T2 sequence (whole entry): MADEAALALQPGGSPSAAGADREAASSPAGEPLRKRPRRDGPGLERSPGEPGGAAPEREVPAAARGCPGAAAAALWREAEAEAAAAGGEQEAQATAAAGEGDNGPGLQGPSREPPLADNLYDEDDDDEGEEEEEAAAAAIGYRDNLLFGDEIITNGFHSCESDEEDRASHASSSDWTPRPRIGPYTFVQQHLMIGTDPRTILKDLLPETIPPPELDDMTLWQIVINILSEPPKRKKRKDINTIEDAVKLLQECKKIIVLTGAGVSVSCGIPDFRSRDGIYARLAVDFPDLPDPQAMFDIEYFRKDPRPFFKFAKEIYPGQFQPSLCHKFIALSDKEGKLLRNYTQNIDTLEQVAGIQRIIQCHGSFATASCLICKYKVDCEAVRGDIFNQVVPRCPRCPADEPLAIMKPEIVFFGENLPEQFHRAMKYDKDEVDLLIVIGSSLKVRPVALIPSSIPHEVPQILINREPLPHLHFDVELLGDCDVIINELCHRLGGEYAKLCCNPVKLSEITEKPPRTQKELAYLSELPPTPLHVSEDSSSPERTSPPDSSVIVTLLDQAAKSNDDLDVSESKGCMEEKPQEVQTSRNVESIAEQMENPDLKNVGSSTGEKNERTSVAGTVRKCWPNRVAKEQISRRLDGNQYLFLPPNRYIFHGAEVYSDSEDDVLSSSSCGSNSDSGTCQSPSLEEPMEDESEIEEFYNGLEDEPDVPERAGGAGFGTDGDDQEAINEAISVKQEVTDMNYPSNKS
Summary of the method: (§3)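 Coupled enzymatic deacylation assay (nicotinamidase/GDH-coupled, continuous): 1.5 μM recombinant Sirtuin (expressed in E. coli, Ni-NTA purified, tag removed, size-exclusion purified) with 50 μM substrate peptide and 100 μM NAD+, without or with 10 μM or 100 μM 1,4-DHP, 5% final DMSO. Activity expressed relative to no-compound control.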

[8] = target: T3, NAD-dependent protein deacetylase sirtuin-3 (Mus musculus) (UniProt Q8R104); assay: Activation of SIRT3 in mouse MEF cells assessed as fold increase in mitochondrial mass at 25 uM incubated for 24 hrs by MT-DR staining based FACS assay; format: cell-based; conditions: filed as activator
T3 sequence (whole entry): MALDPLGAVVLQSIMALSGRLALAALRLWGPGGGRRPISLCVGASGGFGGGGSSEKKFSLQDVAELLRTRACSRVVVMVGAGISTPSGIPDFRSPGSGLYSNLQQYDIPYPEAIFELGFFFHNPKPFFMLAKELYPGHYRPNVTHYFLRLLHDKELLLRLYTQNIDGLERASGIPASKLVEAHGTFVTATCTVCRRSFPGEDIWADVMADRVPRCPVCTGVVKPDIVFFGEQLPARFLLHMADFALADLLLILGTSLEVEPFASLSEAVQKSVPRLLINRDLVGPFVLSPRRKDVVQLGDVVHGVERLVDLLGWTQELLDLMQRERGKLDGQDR
Summary of the method: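 Wild-type and Sirt3 knock-out MEFs exposed to 25 µM compound for 24 h, then stained with 10 nM MitoTracker Deep Red for 30 min at 37 °C; mitochondrial mass by FACS; mean ± SD, n = 2.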

[9] = target: T2, NAD-dependent protein deacetylase sirtuin-1 (Homo sapiens); assay: Activation of N-terminal his-tagged human SIRT1 expressed in Escherichia coli assessed as fold activation at 100 uM using p53-acK381 as substrate in presence of NAD+; conditions: filed as activator; summary of the method: as §3
[10] = target: NAD-dependent protein deacylase sirtuin-5, mitochondrial (Homo sapiens) (UniProt Q9NXA8); assay: Activation of N-terminal his-tagged human SIRT5 (34 to 302 residues) expressed in Escherichia coli assessed as fold activation at 10 to 100 uM using CPS1-succ537 as substrate in presence of NAD+; conditions: filed as activator, dose 10-100 µM; summary of the method: as §3
NAD-dependent protein deacylase sirtuin-5, mitochondrial (Homo sapiens), sequence (Q9NXA8 37-310 limits assumed): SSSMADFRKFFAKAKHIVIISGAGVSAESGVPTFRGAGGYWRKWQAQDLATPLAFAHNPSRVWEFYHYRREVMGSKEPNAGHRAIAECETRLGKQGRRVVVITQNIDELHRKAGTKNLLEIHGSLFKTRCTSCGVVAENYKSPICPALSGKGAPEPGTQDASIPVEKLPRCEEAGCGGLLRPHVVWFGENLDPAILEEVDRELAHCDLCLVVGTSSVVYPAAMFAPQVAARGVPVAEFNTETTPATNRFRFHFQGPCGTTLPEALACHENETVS

[11] = target: T4, NAD-dependent protein deacetylase sirtuin-2 (Homo sapiens) (UniProt Q8IXJ6); assay: Activation of N-terminal SUMO-tagged human SIRT2 (43 to 356 residues) expressed in Escherichia coli assessed as deacetylation of substrate by measuring fold activation at 100 uM using acetylated alpha tubulin-K2 as substrate in presence of NAD+; conditions: filed as activator; summary of the method: as §3
T4 sequence (whole entry): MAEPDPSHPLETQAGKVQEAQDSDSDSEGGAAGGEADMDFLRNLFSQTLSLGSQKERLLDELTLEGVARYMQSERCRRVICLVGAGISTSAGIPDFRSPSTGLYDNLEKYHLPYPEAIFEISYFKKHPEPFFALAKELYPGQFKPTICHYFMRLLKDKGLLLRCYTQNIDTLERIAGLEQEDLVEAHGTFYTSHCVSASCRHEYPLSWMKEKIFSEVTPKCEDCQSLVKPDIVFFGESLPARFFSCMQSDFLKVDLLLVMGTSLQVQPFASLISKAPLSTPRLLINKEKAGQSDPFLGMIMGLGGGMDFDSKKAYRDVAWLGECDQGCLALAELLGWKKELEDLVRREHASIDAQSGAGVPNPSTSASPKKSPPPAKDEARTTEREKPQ

[12] = target: T1, NAD-dependent protein deacetylase sirtuin-3, mitochondrial (Homo sapiens); assay: Activation of SIRT3 in human MDA-MB-231 cells assessed as increase in GDH activity at 50 uM incubated for 4 hrs […]; format: cell-based; conditions: filed as activator; summary of the method: as §2
[13] = target: T1, NAD-dependent protein deacetylase sirtuin-3, mitochondrial (Homo sapiens); assay: Activation of N-terminal his-tagged human SIRT3 (114 to 380 residues) expressed in Escherichia coli assessed as fold activation at 10 to 100 uM using ACS2-acK642 as substrate in presence of NAD+; conditions: filed as activator, dose 10-100 µM; summary of the method: as §1
[14] = target: NAD-dependent protein deacylase sirtuin-5, mitochondrial (Homo sapiens) (UniProt Q9NXA8); assay: Activation of N-terminal his-tagged human SIRT5 (34 to 302 residues) expressed in Escherichia coli assessed as fold activation at more than 200 uM using CPS1-succ537 as substrate in presence of NAD+; conditions: filed as activator
Summary of the method: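 Sirt5 desuccinylation measured by coupled enzymatic assay: 1.5 µM enzyme, 50 µM CPS1-succK537 peptide, 100 µM NAD+, 5% DMSO final; compound titrated; fold activation relative to untreated reaction.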

[15] = target: T1, NAD-dependent protein deacetylase sirtuin-3, mitochondrial (Homo sapiens); assay: Activation of N-terminal his-tagged human SIRT3 (114 to 380 residues) expressed in Escherichia coli using ACS2-acK642 as substrate in presence of NAD+; conditions: filed as activator; summary of the method: as §1
[16] = target: T4, NAD-dependent protein deacetylase sirtuin-2 (Homo sapiens); assay: Activation of N-terminal SUMO-tagged human SIRT2 (43 to 356 residues) expressed in Escherichia coli assessed as deacetylation of substrate at 100 uM using acetylated alpha tubulin-K2 as substrate in presence of NAD+; conditions: filed as activator; summary of the method: as §3

What does the source list for `CCOC(=O)C1=CN(C(=O)c2ccccc2)C=C(C(=O)OCC)C1c1ccccc1`?
fold change (FC) [1]: 3.5; Activity [2]: 300%; Activity [3]: Active; Activity [4]: Active; Activity [5]: Active; Activity [6]: Active; fold change (FC) [7]: 1.5

Which Activity [8] does the source give for `CCOC(=O)C1=CN(Cc2ccccc2)C=C(C(=O)OCC)C1c1cnc2ccccc2c1` here?
The Activity was “Active”.

And the fold change (FC) [7]?
The fold change (FC) was 1.5.

For `CCOC(=O)C1=CN(C(=O)c2cc(OC)c(OC)c(OC)c2)C=C(C(=O)OCC)C1c1cccc(N)c1`, which fold change (FC) [9] is on record?
Its fold change (FC) is 4.

What about the fold change (FC) [10] of the same molecule?
Its fold change (FC) is 3.

What about the fold change (FC) [11] of the same molecule?
The fold change (FC) was 2.5.

What does the source list for `CCOC(=O)C1=CN(C(=O)c2cc(OC)c(OC)c(OC)c2)C=C(C(=O)OCC)C1c1ccccc1`?
Activity [12]: Active; Activity [2]: 400%; fold change (FC) [13]: 5; fold change (FC) [14]: 5; Activity [15]: Active; Activity [16]: Active
